Compound activity (PubChem)
This is a sample that favours compounds with a hit; in the whole collection about 2.6% have one here.
NadD inh: inhibitors of Staphylococcus aureus NadD | purified NadD enzyme, colorimetric absorbance read-out | inhibition, % at 20 µM | 360,000 tested, 0.78% active | AID 602399; in the data active = inhibition above about 26%
ABHD5 PLIN5 PPI: ABHD5-PLIN5 protein interaction inhibition | Q00G26+Q8WTS1 | Split G. princeps luciferase complementation, luminescence, 4 h | inhibition, % at 4 µM | 360,000 tested, 0.78% active;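 active = inhibition above the mean inhibition across every tested compound plus 3 SD, cut at about 22% in these data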;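 also: 0% = DMSO only wells and the 100% control is not disclosed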
Target sequence (Q00G26 whole entry, looked up): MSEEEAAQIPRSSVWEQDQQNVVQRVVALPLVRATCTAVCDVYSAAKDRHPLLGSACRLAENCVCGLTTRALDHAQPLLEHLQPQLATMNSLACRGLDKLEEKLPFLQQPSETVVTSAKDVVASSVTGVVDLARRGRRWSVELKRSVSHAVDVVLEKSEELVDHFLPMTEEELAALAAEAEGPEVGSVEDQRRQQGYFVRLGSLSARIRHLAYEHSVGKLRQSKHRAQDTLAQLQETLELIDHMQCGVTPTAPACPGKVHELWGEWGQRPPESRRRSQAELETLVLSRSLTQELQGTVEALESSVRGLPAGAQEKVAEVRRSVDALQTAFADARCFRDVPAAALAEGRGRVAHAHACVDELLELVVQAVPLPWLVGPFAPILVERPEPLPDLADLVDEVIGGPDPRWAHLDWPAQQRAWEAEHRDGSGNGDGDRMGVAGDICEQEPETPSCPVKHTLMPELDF
Target sequence (Q8WTS1 whole entry, looked up): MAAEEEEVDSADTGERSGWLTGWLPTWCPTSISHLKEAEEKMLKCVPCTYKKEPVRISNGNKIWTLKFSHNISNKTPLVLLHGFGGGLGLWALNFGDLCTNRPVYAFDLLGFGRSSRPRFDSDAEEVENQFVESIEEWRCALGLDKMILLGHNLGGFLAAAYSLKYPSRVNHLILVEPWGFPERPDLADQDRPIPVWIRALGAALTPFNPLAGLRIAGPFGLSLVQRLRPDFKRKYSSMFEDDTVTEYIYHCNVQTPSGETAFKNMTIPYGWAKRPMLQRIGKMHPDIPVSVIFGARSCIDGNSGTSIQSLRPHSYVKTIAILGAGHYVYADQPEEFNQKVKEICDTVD
core dimer inh: blocks dimerization of HCV core protein | TR-FRET GST/Flag-core106 dimerization, 1536-well | inhibition, % at 5 µM | 300,000 tested, 0.33% active;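 active = inhibition above the mean of all tested compounds plus 3 SD, set per screening campaign, cut at about 45% in these data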
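assay system = GST-tagged and Flag-tagged HCV core protein residues 1-106 | controls = unlabelled core106 and no-GST-core106 wells | incubation = compound-protein-antibody incubation 4 h at 22.5 °C | probe or stimulus = Eu donor and XL665 acceptor anti-tag antibodies | read-out = % inhibition based on acceptor/donor emission ratio | signal = TR-FRET 671 and 617 nm emission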
rCAG RNA binder: r(CAG) repeat RNA binding; inhibition, % at 3 µM; TO-PRO-1 dye displacement fluorescence; AID 651821; 370,000 tested, 1.3% active;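 active = inhibition above the plate cutoff, the mean of all test compounds on that plate plus 3 SD, cut at about 35% in these data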;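 also: 0% = DMSO alone and 100% = 100 µM mitoxantrone as full dye displacement; higher means more dye released from RNA so lower well fluorescence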
rCAG binder conf: r(CAG) RNA repeat binding, confirmation; shares compounds with rCAG RNA binder; TO-PRO-1 dye displacement fluorescence; inhibition, % at 3 µM; 4,300 tested, 70% active;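 active = inhibition above a per-plate cutoff, the mean inhibition of sample wells plus 3 SD, cut at about 35% in these data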;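 also: loss of TO-PRO-1 fluorescence as compound displaces dye from 1x1 AA loop RNA; 0% = DMSO only wells and 100% = 100 µM mitoxantrone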
DNA CAG counter: disrupts DNA CAG TO-PRO-1 complex, flagging rCAG hits | shares compounds with rCAG RNA binder | d(CAG) DNA oligo TO-PRO-1 dye displacement, fluorescence | AID 652068 | inhibition, % at 3 µM | 4,300 tested, 94% active;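 active = inhibition above its plate's cutoff, the mean test-well inhibition plus 3 SD, cut at about 4.8% in these data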;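 also: 0% = DNA dye mix with DMSO and 100% = 100 µM mitoxantrone; hits displace the dye from DNA and so lower well fluorescence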
dCAG dye DR: counter-screen for rCAG binders: inhibitors of DNA CAG TO-PRO-1 complex; shares compounds with rCAG RNA binder; DNA CAG/GTC duplex TO-PRO-1 dye displacement fluorescence; IC50, µM; 250 tested, 20% active; in the data active = IC50 below about 10 µM
An asterisk follows results filed as active; i = inactive; . = not tested or not shown.

SMILES	NadD inh	ABHD5 PLIN5 PPI	core dimer inh	rCAG RNA binder	rCAG binder conf	DNA CAG counter	others
N#Cc1ccc(NC(=O)Nc2cccc(C#N)c2)cc1	-7	-6	.	5	.	.
O=C(O)/C(=C/c1ccc(Cl)c([N+](=O)[O-])c1)c1ccc(S(=O)(=O)N2CCCCC2)s1	8	-5	.	89*	77*	40*
CCc1nnc(NS(=O)(=O)c2ccc(NC(=O)c3cccc(Br)c3)cc2)s1	1	-5	2	73*	53*	19*
Cc1ccc(C(=O)N/C(=C\c2ccc(Br)cc2)c2nc(=S)[nH][nH]2)cc1	15	-14	9	41*	53*	23*
COc1ccc(C2CC(c3ccccc3)=NN2C(=O)c2ccc(F)cc2)cc1 (configuration not stated)	-8	-6	6	3	.	.
O=C(O)c1ccc(N2C(=O)CC(SC(=NCc3ccc4c(c3)OCO4)Nc3ccc(F)cc3)C2=O)cc1 (configuration not stated)	19	0	19	77*	73*	33*	dCAG dye DR=>30
CCCc1cc2c(-c3ccccc3)cc(=O)oc2cc1OCc1ccc(C(=O)O)o1	17	2	20	57*	73*	27*	dCAG dye DR=i
C=CCN1C[C@H](COC(=O)CSc2ccccc2)Oc2cccc(F)c2S1(=O)=O	.	.	.	2	.	.
O=S(=O)(c1ccc(C(F)(F)F)cc1)N1CCCc2nc(-c3ccc(F)cc3)ccc21	.	.	.	5	.	.
Nc1nc(SCc2nnc(SCC(=O)O)n2-c2ccccc2)nc2sc3c(c12)CCCC3	24	10	3	61*	69*	23*	dCAG dye DR=>30
O=C(CCc1ccccc1-c1ccccc1CCNC(=O)c1ccc(F)c(F)c1)NCc1ccccc1	.	.	.	-1	.	.
COc1ccc(NC(=O)CN(C)C(=O)c2ccc(NS(=O)(=O)c3ccc(C)c([N+](=O)[O-])c3)cc2)cc1	-1	-12	5	28	.	.
CCCCCOC(=O)C1C(c2ccccc2)C(C(=O)O)C1c1ccccc1 (configuration not stated)	5	-7	5	35*	24	3
O=C(CCCN1C(=O)/C(=C/c2ccccc2)SC1=S)Nc1ccc(C(=O)O)c(O)c1	1	8	5	83*	80*	36*
COc1ccccc1CNC(=O)C1(C)CCCCN1C (configuration not stated)	-2	2	.	-1	.	.
CC(C)N(Cc1c(O)ccc2c(=O)c(-c3ccc(Cl)cc3)coc12)C(C)C	18	3	45	42*	18	10*
CC1=C(C(=O)N(C(C)C)C(C)C)CC(CC(=O)NCC2CCCCC2)C(=O)N1Cc1ccc(C(C)(C)C)cc1 (configuration not stated)	14	-4	.	5	.	.
COc1ccccc1NS(=O)(=O)c1cc(N/C(=N/S(=O)(=O)c2ccccc2)c2ccc(F)cc2)ccc1Cl	5	1	.	16	.	.
Cc1sc(NC(=O)C2CCCCC2C(=O)O)c(C(N)=O)c1-c1ccc(C(C)C)cc1 (configuration not stated)	11	-11	14	37*	54*	16*
COC(=O)C1=C(C)N(C)C(=NCC2CC2)NC1CCc1ccccc1 (configuration not stated)	.	.	.	7	.	.
CC(C)Oc1cccc(-c2n[nH]c(=S)n2N=Cc2ccc(OCc3ccccc3)cc2)c1	.	.	.	51*	52*	26*
COc1cc(NS(=O)(=O)c2ccc(Nc3nc(-c4ccccn4)cs3)cc2)nc(OC)n1	10	-1	4	45*	34	8.9*
O=S(=O)(O)c1cc(O)c(N=Nc2ccc(O)cc2O)c2ccccc12	10	12	.	65*	94*	67*
O=C(Nc1ccc(Cl)c(Cl)c1)C1CCN(c2ncccn2)CC1	.	.	.	0	.	.
COC(=O)[C@]12C[C@H](CC(=O)NCCc3ccccc3OC)C(=O)N(CCc3ccc(OC)c(OC)c3)C1=C[C@H](C(C)C)O[C@@H]2C1CC1	.	.	.	3	.	.
SMILES	NadD inh	ABHD5 PLIN5 PPI	core dimer inh	rCAG RNA binder	rCAG binder conf	DNA CAG counter	others
CCCCNC(=O)c1nc(C2CCN(S(=O)(=O)c3csc(C(=O)O)c3)CC2)oc1-c1ccccc1	-5	1	.	44*	39*	11*	dCAG dye DR=>30
COc1ccc(Cc2nnc(NC(=O)Nc3cccc(OC)c3)s2)cc1	1	1	3	42*	40*	17*
CC(C)C[C@@H]1COc2cccc(NC3CC3)c2S(=O)(=O)N1	.	.	.	2	.	.
Cc1nn(-c2ccccc2)c2c1C(c1ccc([N+](=O)[O-])cc1)C(C#N)=C(N)O2 (configuration not stated)	2	-20	-1	17	.	.
Cc1ccc(C(=O)Nc2ccccc2C(=O)O)cc1S(=O)(=O)Nc1ccccc1	0	0	18	67*	46*	15*
O=C(NCc1ccccc1)c1sc(=S)n2c1[nH]c(=O)c1ccccc12	17	4	0	47*	83*	50*
CC(C)(C)c1ccc(S(=O)(=O)NC(=O)C2(C)CCN2C(=O)Cc2ccc(-c3ccccc3)cc2)cc1 (configuration not stated)	21	-3	.	72*	86*	49*
COc1ccc2c(c1)Cc1sc(NC(=O)c3ccccc3)nc1-2	5	-10	-1	18	.	.
CCCc1cc(=O)[nH]c(Nc2ccc(Cl)cc2)n1	-7	-9	-5	41*	9	10*
CCCCNc1cccc2c1S(=O)(=O)N[C@H](CC(C)C)CO2	.	.	.	-1	.	.
C=CCOc1c(OC)cc(/C=N/Nc2cccc(C(=O)O)c2)c(Br)c1Br	10	-1	0	51*	70*	31*	dCAG dye DR=8.3*
O=c1cc(-c2ccc(O)c(O)c2)oc2c1ccc1ccccc12	21	-2	.	57*	61*	28*
COc1ccc(/C=C/C(=O)Nc2ccc(S(=O)(=O)Nc3onc(C)c3C)cc2)cc1OC	-7	3	-5	39*	38*	11*
Oc1ccc(/C=N/NC(=S)Nc2cccnc2)c(O)c1O	21	-18	.	44*	39*	15*
